Activity calls are given as the source filed them. No cut-off for these calls is given here.

This passage reports Activity and inhibition results from ChEMBL document CHEMBL4665897, “α-Linolenic Acid-Valproic Acid Conjugates: Toward Single-Molecule Polypharmacology for Multiple Sclerosis” (ACS Med Chem Lett, 2020).

Experiment [1] concerns Olineu. As to the kind of experiment: Induction in mouse Oli-neu cell differentiation to oligodendrocytes assessed as increase in filament length at 5 uM after 48 hrs. The class given is functional. A digest of the protocol:
(§1)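 Oli-Neu cells (immortalized mouse oligodendrocyte precursors) exposed to 5 μM compound for 48 h. Proliferation was scored by cell counting and differentiation by filament length. Values are % of control, mean SE of at least three experiments, one-way ANOVA with Bonferroni.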

For experiment [2], the system named is Cerebellar granule neurone. As to the kind of experiment: Neuroprotective activity against glutamate/glycine-induced excitotoxicity in rat primary Cerebellar granule neurone at 25 uM preincubated for 6 hrs measured after 24 hrs by MTT assay. It is filed as functional, tissue-based. The method in brief: (§2)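 Primary rat cerebellar granule neurons at 8 DIV pretreated 6 h with compound (5, 10, 25 μM), then 100 μM glutamate/10 μM glycine added for a further 24 h with compound present. Viability was read by MTT, expressed as % of control. Values are mean SE of at least four experiments, each in triplicate.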
Background: Tetrazolium assays rely on reduction of a dye to a coloured formazan, in cell work by metabolically active cells.

Experiment [3] concerns Cerebellar granule neurone. Nature of the experiment: Neuroprotective activity against glutamate/glycine-induced excitotoxicity in rat primary Cerebellar granule neurone at 10 uM preincubated for 6 hrs measured after 24 hrs by MTT assay. The class given is functional, tissue-based. A digest of the protocol: as §2
The subject of experiment [4] is Cerebellar granule neurone. As to the kind of experiment: Neuroprotective activity against glutamate/glycine-induced excitotoxicity in rat primary Cerebellar granule neurone at 5 uM preincubated for 6 hrs measured after 24 hrs by MTT assay. It is filed as functional, tissue-based. The method in brief:
as §2

Experiment [5] has as its system Olineu. Nature of the experiment: Induction in mouse Oli-neu cell differentiation to oligodendrocytes assessed as decrease in cell number at 5 uM after 48 hrs. It is filed as functional. A digest of the protocol: as §1
Experiment [6] deals with T1, Histone deacetylase (Homo sapiens) (UniProt Q13547+O15379+Q9UBN7+Q92769+Q9UQL6+Q8WUI4+Q9BY41+Q96DB2+P56524+Q9UKV0+Q969S8). As to the kind of experiment: Inhibition of HDAC in human medulloblastoma (DAOY) cells assessed as increase in acetylated histone levels at […] after 48 hrs by densitometric analysis.
The target in experiment [7] is T1, Histone deacetylase (Homo sapiens). As to the kind of experiment: Inhibition of HDAC in human medulloblastoma (DAOY) cells assessed as increase in acetylated histone levels at 0.5 mM after 48 hrs by densitometric analysis. A digest of the protocol:
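HDAC inhibition in human DAOY medulloblastoma cells was read as acetylated histone H3 by immunoblot densitometry. […] Values are mean SD of three independent experiments, Newman–Keuls after ANOVA versus vehicle.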

Experiment [8] concerns Olineu. Nature of the experiment: Induction in mouse Oli-neu cell differentiation to oligodendrocytes assessed as decrease in Olig2 expression at 5 uM after 48 hrs by Western blot analysis. Background: Immunoblotting shows a protein as a band on a membrane.
Experiment [9] concerns N9 (Mus musculus). Nature of the experiment: Immunomodulatory activity in LPS treated mouse N9 microglial cells assessed as reduction in nitrite level at 0.5 uM preincubated for 6 hrs by Griess reagent assay. To be noted: time 24.0 hrs. (In general: Nitrite, measured by Griess reagent, commonly stands in for NO production.)
Experiment [10] concerns N9 (Mus musculus). As to the kind of experiment: Immunomodulatory activity in LPS treated mouse N9 microglial cells assessed as shift in M1 neurotoxic phenotype to M2 neuroprotective by measuring TREM2 expression level at 0.5 uM preincubated for 6 hrs by western blot analysis.
The test system of experiment [11] is N9 (Mus musculus). Nature of the experiment: Immunomodulatory activity in LPS treated mouse N9 microglial cells assessed as shift in M1 neurotoxic phenotype to M2 neuroprotective by measuring decrease in iNOS expression level at 0.5 uM preincubated for 6 hrs by western blot analysis.
For experiment [12], the system named is Olineu. Nature of the experiment: Induction in mouse Oli-neu cell differentiation to oligodendrocytes assessed as increase in CNPase expression at 5 uM after 72 hrs by Western blot analysis. It is filed as functional. The method in brief: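 Oli-Neu cells exposed to 5 μM compound; Olig2 was assessed at 48 h and CNPase at 72 h. Values are % of control, mean SE of at least three experiments, one-way ANOVA with Bonferroni.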

Take `CC/C=C\C/C=C\C/C=C\CCCCCCCC(=O)NCCOC(=O)C(CCC)CCC`: the result (in the experiment with Olineu [1]; in [3]; in experiment [4]; in the experiment with Olineu [5]; in the experiment with Olineu [8]) was Active. For the same compound, the outcome in experiment [2] was inactive. The inhibition result (in experiment [6]; in [7]; in the experiment on N9 (Mus musculus) [9]; in the experiment on N9 (Mus musculus) [11]) was “Active” throughout. For the same compound, the inhibition result in the experiment with N9 (Mus musculus) [10] is “inactive”.

In the case of `CC/C=C\C/C=C\C/C=C\CCCCCCCC(=O)O`, in experiment [2], the outcome was inactive.

For `CCCC(CCC)C(=O)O`, the outcome with Olineu [12] and in the experiment on Olineu [5] was Active. Further, the result in experiment [2], in [3] and in experiment [4] was inactive. The inhibition entry in experiment [6] was “Active”.

For `CC/C=C\C/C=C\C/C=C\CCCCCCCC(=O)NCCNC(=O)C(CCC)CCC`, the result (in the experiment with Olineu [12]; in the experiment with Olineu [1]; in experiment [3]; in experiment [4]; in the experiment with Olineu [5]; in the experiment on Olineu [8]) was Active. Besides, the result in [2] was inactive. Besides, the inhibition entry (in [6]; in experiment [7]; in the experiment on N9 (Mus musculus) [9]; with N9 (Mus musculus) [11]) was “Active” in each case. Also, in the experiment with N9 (Mus musculus) [10], the inhibition entry is “inactive”.
